Data from ChEMBL document CHEMBL2062435, “Synthesis and in vitro antibacterial activity of gemifloxacin derivatives containing a substituted benzyloxime moiety” (2012).

Legend:
Type in all cases: functional
Klebsiella pneumoniae [1] = assay: Antimicrobial activity against Klebsiella pneumoniae 10-4 after 18-24 hrs by two-fold serial dilution method
Outline: (§1)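 Agar-medium twofold serial dilution against Gram-positive and Gram-negative strains; MIC taken as the lowest compound concentration giving complete inhibition of bacterial growth after incubation at 35 °C for 18-24 h.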

Streptococcus pneumoniae [2] = assay: Antimicrobial activity against extended spectrum beta-lactamases-producing Streptococcus pneumoniae 10-1 after 18-24 hrs by two-fold serial dilution method; outline: as §1
Escherichia coli [3] = assay: Antimicrobial activity against Escherichia coli ATCC 25922 after 18-24 hrs by two-fold serial dilution method; outline: as §1
Pseudomonas aeruginosa [4] = assay: Antimicrobial activity against Pseudomonas aeruginosa 10-12 after 18-24 hrs by two-fold serial dilution method; outline: as §1
Pseudomonas aeruginosa [5] = assay: Antimicrobial activity against extended spectrum beta-lactamases-producing Pseudomonas aeruginosa 10-18 after 18-24 hrs by two-fold serial dilution method; outline: as §1
Pseudomonas aeruginosa [6] = assay: Antimicrobial activity against extended spectrum beta-lactamases-producing Pseudomonas aeruginosa 10-20 after 18-24 hrs by two-fold serial dilution method; outline: as §1
Enterococcus faecalis [7] = assay: Antimicrobial activity against Enterococcus faecalis 10-7 after 18-24 hrs by two-fold serial dilution method; outline: as §1
Enterococcus faecalis [8] = assay: Antimicrobial activity against Enterococcus faecalis 10-5 after 18-24 hrs by two-fold serial dilution method; outline: as §1
Escherichia coli [9] = assay: Antimicrobial activity against Escherichia coli 10-2 after 18-24 hrs by two-fold serial dilution method; outline: as §1
Enterococcus faecium [10] = assay: Antimicrobial activity against Enterococcus faecium 10-5 after 18-24 hrs by two-fold serial dilution method; outline: as §1
Pseudomonas aeruginosa [11] = assay: Antimicrobial activity against extended spectrum beta-lactamases-producing Pseudomonas aeruginosa 10-5 after 18-24 hrs by two-fold serial dilution method; outline: as §1
Enterococcus faecium [12] = assay: Antimicrobial activity against Enterococcus faecium 10-9 after 18-24 hrs by two-fold serial dilution method; outline: as §1
Staphylococcus aureus [13] = assay: Antimicrobial activity against extended spectrum beta-lactamases-producing methicillin-resistant Staphylococcus aureus 10-15 after 18-24 hrs by two-fold serial dilution method
Outline: (§2)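 Agar twofold serial dilution MIC against clinical isolates. MIC was taken as the lowest concentration giving complete inhibition of bacterial growth after incubation at 35 °C for 18-24 h.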

Escherichia coli [14] = assay: Antimicrobial activity against extended spectrum beta-lactamases-producing Escherichia coli 10-4 after 18-24 hrs by two-fold serial dilution method; outline: as §1
Klebsiella pneumoniae [15] = assay: Antimicrobial activity against extended spectrum beta-lactamases-producing Klebsiella pneumoniae 10-1 after 18-24 hrs by two-fold serial dilution method; outline: as §1
Pseudomonas aeruginosa [16] = assay: Antimicrobial activity against extended spectrum beta-lactamases-producing Pseudomonas aeruginosa 10-9 after 18-24 hrs by two-fold serial dilution method; outline: as §1
Streptococcus pneumoniae [17] = assay: Antimicrobial activity against extended spectrum beta-lactamases-producing Streptococcus pneumoniae 10-4 after 18-24 hrs by two-fold serial dilution method; outline: as §1
Escherichia coli [18] = assay: Antimicrobial activity against Escherichia coli 10-1 after 18-24 hrs by two-fold serial dilution method; outline: as §1
Klebsiella pneumoniae [19] = assay: Antimicrobial activity against Klebsiella pneumoniae 10-2 after 18-24 hrs by two-fold serial dilution method; outline: as §1
[20] = system: Staphylococcus epidermidis; assay: Antimicrobial activity against extended spectrum beta-lactamases-producing methicillin-resistant Staphylococcus epidermidis 10-10 after 18-24 hrs by two-fold serial dilution method; outline: as §2
[21] = system: Staphylococcus epidermidis; assay: Antimicrobial activity against extended spectrum beta-lactamases-producing methicillin-resistant Staphylococcus epidermidis 10-13 after 18-24 hrs by two-fold serial dilution method; outline: as §2
Staphylococcus aureus [22] = assay: Antimicrobial activity against extended spectrum beta-lactamases-producing methicillin-sensitive Staphylococcus aureus 10-14 after 18-24 hrs by two-fold serial dilution method; outline: as §1
Enterococcus faecalis [23] = assay: Antimicrobial activity against Enterococcus faecalis 10-6 after 18-24 hrs by two-fold serial dilution method; outline: as §1
Staphylococcus aureus [24] = assay: Antimicrobial activity against extended spectrum beta-lactamases-producing methicillin-resistant Staphylococcus aureus 10-11 after 18-24 hrs by two-fold serial dilution method; outline: as §2
Escherichia coli [25] = assay: Antimicrobial activity against extended spectrum beta-lactamases-producing Escherichia coli 10-3 after 18-24 hrs by two-fold serial dilution method; outline: as §1
Pseudomonas aeruginosa [26] = assay: Antimicrobial activity against extended spectrum beta-lactamases-producing Pseudomonas aeruginosa 10-15 after 18-24 hrs by two-fold serial dilution method; outline: as §1
[27] = system: Staphylococcus epidermidis; assay: Antimicrobial activity against extended spectrum beta-lactamases-producing methicillin-sensitive Staphylococcus epidermidis 10-11 after 18-24 hrs by two-fold serial dilution method; outline: as §1
Klebsiella pneumoniae [28] = assay: Antimicrobial activity against extended spectrum beta-lactamases-producing Klebsiella pneumoniae 10-2 after 18-24 hrs by two-fold serial dilution method; outline: as §1
Escherichia coli [29] = assay: Antimicrobial activity against extended spectrum beta-lactamases-producing Escherichia coli 10-2 after 18-24 hrs by two-fold serial dilution method; outline: as §1
Staphylococcus aureus [30] = assay: Antimicrobial activity against extended spectrum beta-lactamases-producing methicillin-sensitive Staphylococcus aureus 10-13 after 18-24 hrs by two-fold serial dilution method; outline: as §1
[31] = system: Staphylococcus epidermidis; assay: Antimicrobial activity against extended spectrum beta-lactamases-producing methicillin-sensitive Staphylococcus epidermidis 10-15 after 18-24 hrs by two-fold serial dilution method; outline: as §1
Escherichia coli [32] = assay: Antimicrobial activity against Escherichia coli 10-3 after 18-24 hrs by two-fold serial dilution method; outline: as §1
Klebsiella pneumoniae [33] = assay: Antimicrobial activity against Klebsiella pneumoniae 10-3 after 18-24 hrs by two-fold serial dilution method; outline: as §1
[34] = system: Staphylococcus epidermidis; assay: Antimicrobial activity against extended spectrum beta-lactamases-producing methicillin-sensitive Staphylococcus epidermidis 10-13 after 18-24 hrs by two-fold serial dilution method; outline: as §1
Klebsiella pneumoniae [35] = assay: Antimicrobial activity against extended spectrum beta-lactamases-producing Klebsiella pneumoniae 10-3 after 18-24 hrs by two-fold serial dilution method; outline: as §1
Staphylococcus aureus [36] = assay: Antimicrobial activity against Staphylococcus aureus ATCC […] after 18-24 hrs by two-fold serial dilution method; outline: as §1

| SMILES | MIC (Klebsiella pneumoniae [1]) | MIC (Streptococcus pneumoniae [2]) | MIC (Escherichia coli [3]) | MIC (Pseudomonas aeruginosa [4]) | MIC (Pseudomonas aeruginosa [5]) | MIC (Pseudomonas aeruginosa [6]) | MIC (Enterococcus faecalis [7]) | MIC (Enterococcus faecalis [8]) | MIC (Escherichia coli [9]) | MIC (Enterococcus faecium [10]) | MIC (Pseudomonas aeruginosa [11]) | MIC (Enterococcus faecium [12]) | MIC (Staphylococcus aureus [13]) | MIC (Escherichia coli [14]) | MIC (Klebsiella pneumoniae [15]) | MIC (Pseudomonas aeruginosa [16]) | MIC (Streptococcus pneumoniae [17]) | MIC (Escherichia coli [18]) | MIC (Klebsiella pneumoniae [19]) | MIC [20] | other results |
| --- | --- | --- | --- | --- | --- | --- | --- | --- | --- | --- | --- | --- | --- | --- | --- | --- | --- | --- | --- | --- | --- |
| CS(=O)(=O)O.NCC1CN(c2nc3c(cc2F)c(=O)c(C(=O)O)cn3C2CC2)C/C1=N\OCc1ccc(OCc2ccccc2)cc1 (racemic) | > 128 µg/mL | 2 µg/mL | 4 µg/mL | 16 µg/mL | 2 µg/mL | 16 µg/mL | 16 µg/mL | 8 µg/mL | 0.25 µg/mL | 32 µg/mL | 16 µg/mL | 32 µg/mL | 8 µg/mL | 0.06 µg/mL | > 128 µg/mL | 2 µg/mL | 8 µg/mL | 0.03 µg/mL | 16 µg/mL | 4 µg/mL | MIC [21]: 4 µg/mL; MIC (Staphylococcus aureus [22]): 1 µg/mL; MIC (Enterococcus faecalis [23]): 32 µg/mL; MIC (Staphylococcus aureus [24]): 4 µg/mL; MIC (Escherichia coli [25]): > 128 µg/mL; MIC (Pseudomonas aeruginosa [26]): 8 µg/mL; MIC [27]: 1 µg/mL; MIC (Klebsiella pneumoniae [28]): > 128 µg/mL; MIC (Escherichia coli [29]): > 128 µg/mL; MIC (Staphylococcus aureus [30]): 1 µg/mL; MIC [31]: 4 µg/mL; MIC (Escherichia coli [32]): 0.125 µg/mL; MIC (Klebsiella pneumoniae [33]): 2 µg/mL; MIC [34]: 16 µg/mL; MIC (Klebsiella pneumoniae [35]): 8 µg/mL; MIC (Staphylococcus aureus [36]): 2 µg/mL |
| CS(=O)(=O)O.NCC1CN(c2nc3c(cc2F)c(=O)c(C(=O)O)cn3C2CC2)C/C1=N\OCc1ccc2c(c1)OCCO2 (racemic) | 128 µg/mL | 0.5 µg/mL | 0.25 µg/mL | 2 µg/mL | 4 µg/mL | 2 µg/mL | 1 µg/mL | 0.5 µg/mL | 4 µg/mL | 8 µg/mL | 2 µg/mL | 8 µg/mL | 0.5 µg/mL | 2 µg/mL | > 128 µg/mL | 2 µg/mL | 2 µg/mL | 16 µg/mL | 16 µg/mL | 0.5 µg/mL | MIC [21]: 0.5 µg/mL; MIC (Staphylococcus aureus [22]): 0.06 µg/mL; MIC (Enterococcus faecalis [23]): 4 µg/mL; MIC (Staphylococcus aureus [24]): 1 µg/mL; MIC (Escherichia coli [25]): > 128 µg/mL; MIC (Pseudomonas aeruginosa [26]): 2 µg/mL; MIC [27]: 0.5 µg/mL; MIC (Klebsiella pneumoniae [28]): > 128 µg/mL; MIC (Escherichia coli [29]): > 128 µg/mL; MIC (Staphylococcus aureus [30]): 0.06 µg/mL; MIC [31]: 0.5 µg/mL; MIC (Escherichia coli [32]): 4 µg/mL; MIC (Klebsiella pneumoniae [33]): 32 µg/mL; MIC [34]: 2 µg/mL; MIC (Klebsiella pneumoniae [35]): 4 µg/mL; MIC (Staphylococcus aureus [36]): 0.06 µg/mL |
| CS(=O)(=O)O.NCC1CN(c2nc3c(cc2F)c(=O)c(C(=O)O)cn3C2CC2)C/C1=N\OCc1ccc2c(c1)OCO2 (racemic) | > 128 µg/mL | 1 µg/mL | 0.125 µg/mL | 0.06 µg/mL | 2 µg/mL | 0.25 µg/mL | 1 µg/mL | 0.5 µg/mL | 2 µg/mL | 4 µg/mL | 8 µg/mL | 4 µg/mL | 0.5 µg/mL | 2 µg/mL | 128 µg/mL | 4 µg/mL | 2 µg/mL | 32 µg/mL | 2 µg/mL | 1 µg/mL | MIC [21]: 0.5 µg/mL; MIC (Staphylococcus aureus [22]): 0.03 µg/mL; MIC (Enterococcus faecalis [23]): 2 µg/mL; MIC (Staphylococcus aureus [24]): 1 µg/mL; MIC (Escherichia coli [25]): 16 µg/mL; MIC (Pseudomonas aeruginosa [26]): 4 µg/mL; MIC [27]: 2 µg/mL; MIC (Klebsiella pneumoniae [28]): > 128 µg/mL; MIC (Escherichia coli [29]): > 128 µg/mL; MIC (Staphylococcus aureus [30]): 0.5 µg/mL; MIC [31]: 4 µg/mL; MIC (Escherichia coli [32]): 8 µg/mL; MIC (Klebsiella pneumoniae [33]): 2 µg/mL; MIC [34]: 1 µg/mL; MIC (Klebsiella pneumoniae [35]): 128 µg/mL; MIC (Staphylococcus aureus [36]): 0.06 µg/mL |
